These results are taken from paper PMC7673712 (Science Advances, 2020).

For data set [1], the system named is CT-26 cells and MCF-7 cells. In words: Cellular RNS detection, red fluorescent dye, microscopy and flow cytometry. It is filed as cell-based. To be noted: after 4 hours of treatment, CT-26 and MCF-7 cells. Summed up:
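CT-26 and MCF-7 cells (RPMI 1640, 10% FBS, 37°C, 5% CO2) grown in 24-well plates were preloaded with NO detection reagent for 2 h under normal culture conditions. The reagent was removed, and cells were exposed to test compound for 1, 2 or 4 h, with a commercial HNO donor as positive control. Cells were washed once, and red fluorescence was imaged by inverted fluorescence microscopy.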
A general note: Flow cytometry measures light scatter and fluorescence of single cells or particles in a stream.

The subject of another data set is CT-26 cells. In words: Cellular GSH quantitative analysis. It is filed as cell-based. Conditions: 1.0 mM, 0.5 and 2 hours. Summed up:
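CT-26 cells (RPMI 1640, 10% FBS, 37°C, 5% CO2) seeded in 24-well plates at 40,000 cells/well for 18 h. Medium replaced with serum-free medium containing test compound at various concentrations. After 0.5 or 2 h the cells were lysed and intracellular GSH was measured with a GSH/GSSG assay kit.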

Data set [2] is described as follows: HNO release half-life of IL-NONOates in PBS, UV absorbance decay at 330 nm. It is filed as physicochemical. Conditions: IL-NONOate formed from the IL; 37°C, pH 7.4, 0.01 M phosphate buffer (PBS).
Data set [3] can be described thus: NO absorption by ILs, gravimetric method. It is filed as physicochemical. Conditions: 30°C until full absorption. Summed up:
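The system was purged with N2 (60 ml/min, 30 min). NO at atmospheric pressure was then bubbled at about 20 ml/min through about 1 g of test compound held in a metal block at 30°C. Uptake was weighed at regular intervals on a balance (±0.0001 g) until absorption was complete, and expressed as mol NO per mol compound.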

A short description of data set [4]: ITC binding of ILs to cardiolipin. Conditions: compared with [Ch][Tau] or [EMIm][APA]. Summed up:
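Isothermal titration calorimetry at 25°C. An aqueous solution of test compound in the syringe was titrated into aqueous 18:1 cardiolipin in the sample cell. One small injection was followed by 28 larger injections, each lasting 10 s, with 120 s between injections and stirring at 1001 rpm. The binding constant was obtained from analysis of the calorimetric data.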

Regarding `[Na+].[Na+].[O-][N+]([O-])=NO` [AS, Na2N2O3], the “intracellular RNS level” value in data set [1] was “failed to achieve this goal”. Besides, in the data set on CT-26 cells, the “intracellular GSH levels” value is recorded as “restoration of GSH”. Regarding `CCn1cc[n+](C)c1.NCCC(=O)[O-]` [[EMIm][APA]], the “t1/2 (HNO release half-life)” value in data set [2] is 16.6 h. Besides, the Absorption capacity in data set [3] is listed as 2.11 mol NO per mol of IL.

As for `C[N+](C)(C)CCO.NCCS(=O)(=O)[O-]` [[Ch][Tau]], the Absorption capacity in data set [3] is on record as 1.67 mol NO per mol of IL. Consider `C[N+](C)(C)CCO.NCCC(=O)[O-]` [[Ch][APA]], for which the “t1/2 (HNO release half-life)” value in data set [2] stood at 17.68 h. The Absorption capacity in data set [3] was 1.70 mol NO per mol of IL. For the same molecule, the “binding constant with CL, comparison” value in data set [4] is “significantly higher”. As for `CCn1cc[n+](C)c1.NCCS(=O)(=O)[O-]` [[EMIm][Tau]], the Absorption capacity in data set [3] was 2.28 mol NO per mol of IL. `C1CCC2=NCCCN2CC1.NCCS(=O)(=O)O` [[DBU][Tau]]: the Absorption capacity in data set [3] is 2.79 mol NO per mol of IL. On to `CCn1cc[n+](C)c1.NCCCS(=O)(=O)[O-]` [[EMIm][APS]], for which the “t1/2 (HNO release half-life)” value in data set [2] stood at 16 h. Besides, the Absorption capacity in data set [3] is 2.79 mol NO per mol of IL. For `CCn1cc[n+](C)c1.NCS(=O)(=O)[O-]` [[EMIm][AMS]] the same measures were 5.4 h and 1.38 mol NO per mol of IL.

`C[N+](C)(CCO)CCO.NCCS(=O)(=O)[O-]` [[HEMN][Tau]]: the Absorption capacity in data set [3] is recorded as 2.51 mol NO per mol of IL. For `CCCCCCCCCCCCCC[P+](CCCCCC)(CCCCCC)CCCCCC.NCCS(=O)(=O)[O-]` [[P66614][Tau]], the “t1/2 (HNO release half-life)” value in data set [2] was 5.42 h. For the same molecule, the Absorption capacity in data set [3] is 3.33 mol NO per mol of IL.
